Data as given in ChEMBL document CHEMBL3608281, “Synthesis and biological evaluation of novel 3,9-substituted β-carboline derivatives as anticancer agents” (Bioorg Med Chem Lett, 2015).
Active and inactive are the calls of the source. The rule behind the calls is not given here.

What was measured:
COLO 205 [1] = test: Cytotoxicity against human COLO205 cells incubated for 48 hrs by MTT assay; type: functional, cell-based; conditions: COLO 205, 48 h
In short: (§1)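 Human tumour lines (HL-60 leukemia, Hep3B liver, H460 lung, A498 renal, COLO205 colon, 2774 and SK-OV-3 ovarian) and normal Detroit 551 skin fibroblasts were exposed to a range of concentrations for 48 h. IC50 is the concentration giving 50% proliferation inhibition, as the mean of three independent determinations.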

A498 = test: Cytotoxicity against human A498 cells incubated for 48 hrs by MTT assay; type: functional, cell-based; conditions: A498, 48 h
[2] = Cytotoxicity against human H460 cells incubated for 48 hrs by MTT assay; type: functional, cell-based; conditions: NCI-H460, 48 h; in short: as §1
[3] = Cytotoxicity against human 2774 cells incubated for 48 hrs by MTT assay; type: functional, cell-based; in short: as §1
SK-OV-3 = test: Cytotoxicity against human SKOV3 cells incubated for 48 hrs by MTT assay; type: functional, cell-based; conditions: SK-OV-3, 48 h; in short: as §1
[4] = Cytotoxicity against human Hep3B cells incubated for 48 hrs by MTT assay; type: functional, cell-based, Hep 3B2; in short: as §1
HL-60 [5] = test: Cytotoxicity against human HL60 cells incubated for 48 hrs by MTT assay; type: functional, cell-based; conditions: HL-60, 48 h; in short: as §1
Detroit 551 = test: Cytotoxicity against human Detroit 551 cells incubated for 48 hrs by MTT assay; type: cell-based; conditions: Detroit 551, 48 h; in short: as §1
COLO 205 [6] = test: Cytotoxicity against human COLO205 cells; type: functional, cell-based
HL-60 [7] = test: Cytotoxicity against human HL60 cells; type: functional, cell-based
HL-60 [8] = test: Induction of apoptosis in human HL60 cells assessed as upregulation of caspase-3 protein expression at 5 uM incubated for 24 hrs and 48 hrs by Western blotting method; type: functional, cell-based
In short: (§2)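 HL-60 cells were exposed to 5 μM for 24 and 48 h. Lysates were immunoblotted for Fas, DR4, DR5, FasL, TRAIL, Bax, Bcl-2, caspase-9, caspase-3 and PARP (cleavage), with β-actin as loading control.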

HL-60 [9] = test: Induction of apoptosis in human HL60 cells assessed as induction of endonuclease-G protein release into cytosol at 5 uM incubated for 24 hrs and 48 hrs by Western blotting method; type: functional, cell-based
HL-60 [10] = test: Increase in Fas protein expression in human HL60 cells at 5 uM incubated for 24 hrs and 48 hrs by Western blotting method; type: functional, cell-based; in short: as §2
HL-60 [11] = test: Induction of cell cycle arrest in human HL60 cells assessed as accumulation at G2/M phase at 10 uM incubated for 48 hrs by propidium iodide staining based flow cytometry (reference value: 16.77%); type: functional
HL-60 [12] = test: Increase in DR4 protein expression in human HL60 cells at 5 uM incubated for 24 hrs and 48 hrs by Western blotting method; type: functional, cell-based; in short: as §2
HL-60 [13] = test: Induction of cell cycle arrest in human HL60 cells assessed as accumulation at G0/G1 phase at 10 uM incubated for 48 hrs by propidium iodide staining based flow cytometry (reference value: 39.51%); type: functional
HL-60 [14] = test: Induction of cell cycle arrest in human HL60 cells assessed as accumulation at S phase at 1 uM incubated for 48 hrs by propidium iodide staining based flow cytometry (reference value: 43.72%); type: functional
HL-60 [15] = test: Induction of cell cycle arrest in human HL60 cells assessed as accumulation at G2/M phase at 5 uM incubated for 48 hrs by propidium iodide staining based flow cytometry (reference value: 16.77%); type: functional
HL-60 [16] = test: Induction of apoptosis in human HL60 cells assessed as late apoptotic cells level at 5 uM incubated for 24 hrs by annexin V/propidium iodide staining based flow cytometry (reference value: 0.4%); type: functional
HL-60 [17] = test: Induction of cell cycle arrest in human HL60 cells assessed as accumulation at G2/M phase at 1 uM incubated for 48 hrs by propidium iodide staining based flow cytometry (reference value: 16.77%); type: functional
HL-60 [18] = test: Increase in FasL protein expression in human HL60 cells at 5 uM incubated for 24 hrs and 48 hrs by Western blotting method; type: functional, cell-based; in short: as §2
HL-60 [19] = test: Induction of cell cycle arrest in human HL60 cells assessed as accumulation at S phase at 5 uM incubated for 48 hrs by propidium iodide staining based flow cytometry (reference value: 43.72%); type: functional
HL-60 [20] = test: Induction of cell cycle arrest in human HL60 cells assessed as accumulation at subG1 phase at 10 uM incubated for 48 hrs by propidium iodide staining based flow cytometry (reference value: 2.5%); type: functional
HL-60 [21] = test: Induction of apoptosis in human HL60 cells assessed as induction of AIF protein release into cytosol at 5 uM incubated for 24 hrs and 48 hrs by Western blotting method; type: functional, cell-based
HL-60 [22] = test: Induction of cell cycle arrest in human HL60 cells assessed as accumulation at subG1 phase incubated for 48 hrs by propidium iodide staining based flow cytometry; type: functional
HL-60 [23] = test: Induction of apoptosis in human HL60 cells assessed as reduction in Bcl-2 protein level at 5 uM incubated for 24 hrs and 48 hrs by Western blotting method; type: functional, cell-based; in short: as §2
HL-60 [24] = test: Induction of apoptosis in human HL60 cells assessed as early apoptotic cells level at 5 uM incubated for 24 hrs by annexin V/propidium iodide staining based flow cytometry (reference value: 0%); type: functional
HL-60 [25] = test: Induction of apoptosis in human HL60 cells assessed as increase in Bax protein level at 5 uM incubated for 24 hrs and 48 hrs by Western blotting method; type: functional, cell-based; in short: as §2
HL-60 [26] = test: Increase in TRAIL protein expression in human HL60 cells at 5 uM incubated for 24 hrs and 48 hrs by Western blotting method; type: functional, cell-based; in short: as §2
HL-60 [27] = test: Induction of cell cycle arrest in human HL60 cells assessed as accumulation at subG1 phase at 5 uM incubated for 48 hrs by propidium iodide staining based flow cytometry (reference value: 2.5%); type: functional
HL-60 [28] = test: Induction of apoptosis in human HL60 cells assessed as induction of Apaf-1 protein release into cytosol at 5 uM incubated for 24 hrs and 48 hrs by Western blotting method; type: functional, cell-based
HL-60 [29] = test: Induction of cell cycle arrest in human HL60 cells assessed as accumulation at G0/G1 phase at 1 uM incubated for 48 hrs by propidium iodide staining based flow cytometry (reference value: 39.51%); type: functional
HL-60 [30] = test: Induction of apoptosis in human HL60 cells assessed as induction of cytochrome-c protein release into cytosol at 5 uM incubated for 24 hrs and 48 hrs by Western blotting method; type: functional, cell-based
HL-60 [31] = test: Induction of cell cycle arrest in human HL60 cells assessed as accumulation at S phase at 10 uM incubated for 48 hrs by propidium iodide staining based flow cytometry (reference value: 43.72%); type: functional
HL-60 [32] = test: Induction of cell cycle arrest in human HL60 cells assessed as accumulation at subG1 phase at 1 uM incubated for 48 hrs by propidium iodide staining based flow cytometry (reference value: 2.5%); type: functional
HL-60 [33] = test: Induction of apoptosis in human HL60 cells assessed as upregulation of caspase-9 protein expression at 5 uM incubated for 24 hrs and 48 hrs by Western blotting method; type: functional, cell-based; in short: as §2
HL-60 [34] = test: Induction of apoptosis in human HL60 cells assessed as late apoptotic cells level at 5 uM incubated for 48 hrs by annexin V/propidium iodide staining based flow cytometry (reference value: 0.4%); type: functional
HL-60 [35] = test: Induction of apoptosis in human HL60 cells assessed as induction of PARP cleavage at 5 uM incubated for 24 hrs and 48 hrs by Western blotting method; type: functional, cell-based; in short: as §2
HL-60 [36] = test: Increase in DR5 protein expression in human HL60 cells at 5 uM incubated for 24 hrs and 48 hrs by Western blotting method; type: functional, cell-based; in short: as §2
HL-60 [37] = test: Induction of cell morphology changes in human HL60 cells assessed as induction of appearance apoptotic bodies at 5 uM incubated for 24 hrs by a phase-contrast microscopy; type: functional, cell-based
In short: (§3)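 HL-60 cells were treated at 1, 5 and 10 μM for 24 h and 48 h and examined microscopically for nuclear shrinkage and apoptotic bodies.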

HL-60 [38] = test: Induction of apoptosis in human HL60 cells assessed as early apoptotic cells level at 5 uM incubated for 48 hrs by annexin V/propidium iodide staining based flow cytometry (reference value: 0%); type: functional
HL-60 [39] = test: Induction of cell morphology changes in human HL60 cells assessed as induction of nuclear shrinkage at 5 uM incubated for 24 hrs by a phase-contrast microscopy; type: functional, cell-based; in short: as §3
HL-60 [40] = test: Induction of cell cycle arrest in human HL60 cells assessed as accumulation at G0/G1 phase at 5 uM incubated for 48 hrs by propidium iodide staining based flow cytometry (reference value: 39.51%); type: functional

O=C(O)C1Cc2c([nH]c3ccccc23)CN1 (stereo unspecified)
IC50 (COLO 205 [1]): > 50 µM | IC50 (A498): > 50 µM | IC50 [2]: > 50 µM

CCOC(=O)c1cc2c3ccccc3n(Cc3ccccc3OC)c2cn1
IC50 [3]: > 100 µM | IC50 (COLO 205 [1]): > 100 µM | IC50 (SK-OV-3): > 100 µM | IC50 (A498): 41.3 µM | IC50 [4]: 8.9 µM | IC50 (HL-60 [5]): 3.9 µM | IC50 [2]: > 100 µM | IC50 (Detroit 551): > 100 µM

COc1cc(Cn2c3ccc(C(C)=O)cc3c3cccnc32)cc(OC)c1OC
IC50 (COLO 205 [6]): 0.52 µM | IC50 (HL-60 [7]): 0.03 µM

CCOC(=O)c1cc2c3ccccc3n(Cc3cccc(OC)c3)c2cn1
IC50 [3]: > 100 µM | IC50 (COLO 205 [1]): 26.7 µM | IC50 (SK-OV-3): > 100 µM | IC50 (A498): 21.6 µM

CCOC(=O)c1cc2c3ccccc3n(Cc3ccc(OC)cc3)c2cn1
IC50 [3]: > 100 µM | IC50 (COLO 205 [1]): 36.9 µM | IC50 (SK-OV-3): > 100 µM | IC50 (A498): 38.5 µM | IC50 [4]: 50 µM | IC50 (HL-60 [5]): 39 µM | IC50 [2]: 50 µM | IC50 (Detroit 551): 50 µM

CCOC(=O)c1cc2c3ccccc3n(Cc3cccnc3)c2cn1
IC50 [3]: > 100 µM | IC50 (COLO 205 [1]): > 100 µM | IC50 (SK-OV-3): > 100 µM | IC50 (A498): > 100 µM | IC50 [4]: > 100 µM | IC50 (HL-60 [5]): > 100 µM | IC50 [2]: > 100 µM | IC50 (Detroit 551): > 100 µM

O=C(O)c1cc2c3ccccc3n(Cc3ccc(F)cc3)c2cn1
IC50 [3]: 23.5 µM | IC50 (COLO 205 [1]): 33.5 µM | IC50 (SK-OV-3): 27.7 µM | IC50 (A498): 7.6 µM

CCOC(=O)c1cc2c3ccccc3n(Cc3ccc(Cl)cc3)c2cn1
IC50 [3]: 16.4 µM | IC50 (COLO 205 [1]): > 100 µM | IC50 (SK-OV-3): 2.9 µM | IC50 (A498): > 100 µM | IC50 [4]: > 100 µM | IC50 (HL-60 [5]): > 100 µM | IC50 [2]: > 100 µM | IC50 (Detroit 551): > 100 µM

COc1ccccc1Cn1c2ccccc2c2cc(C(=O)O)ncc21
Activity (HL-60 [8]): Active | IC50 [3]: 12.6 µM | Activity (HL-60 [9]): Active | Activity (HL-60 [10]): inactive | Activity (HL-60 [11]): 4.98% | Activity (HL-60 [12]): inactive | IC50 (COLO 205 [1]): 32.5 µM | IC50 (SK-OV-3): 21.4 µM | Activity (HL-60 [13]): 55.62% | Activity (HL-60 [14]): 49.22% | Activity (HL-60 [15]): 12.42% | Activity (HL-60 [16]): 27.9% | Activity (HL-60 [17]): 16.11% | Activity (HL-60 [18]): inactive | IC50 (A498): 7.5 µM | Activity (HL-60 [19]): 50.19% | Activity (HL-60 [20]): 17.79% | Activity (HL-60 [21]): Active | Activity (HL-60 [22]): Dose-dependent effect | Activity (HL-60 [23]): Active | Activity (HL-60 [24]): 37.9% | Activity (HL-60 [25]): Active | Activity (HL-60 [26]): inactive | Activity (HL-60 [27]): 14.55% | Activity (HL-60 [28]): Active | Activity (HL-60 [29]): 34.67% | IC50 [4]: 6.7 µM | Activity (HL-60 [30]): Active | Activity (HL-60 [31]): 39.4% | IC50 (HL-60 [5]): 4 µM | Activity (HL-60 [32]): 9.83% | IC50 [2]: 8 µM | Activity (HL-60 [33]): Active | Activity (HL-60 [34]): 38.6% | Activity (HL-60 [35]): Active | Activity (HL-60 [36]): inactive | Activity (HL-60 [37]): Active | Activity (HL-60 [38]): 46.6% | Activity (HL-60 [39]): Active | Activity (HL-60 [40]): 37.39% | IC50 (Detroit 551): > 100 µM

O=C(O)c1cc2c3ccccc3n(Cc3ccccc3)c2cn1
IC50 (COLO 205 [1]): 31 µM | IC50 (A498): 9.2 µM | IC50 [4]: 4.4 µM | IC50 (HL-60 [5]): 5 µM | IC50 [2]: 18.5 µM
